According to ChEMBL document CHEMBL2093137, “WHO-TDR NTD Screening”:
Values after ≈ are worked out from the molar mass of the structure shown.

Assays:
[1] = test system: Brugia malayi; experiment: WHO-TDR: Lymphatic Filariasis; format: functional; parameters: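 tested at 10 µM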
In short: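 The screening set was a 10,000-compound diverse library from Life Chemicals, filtered for drug-likeness and for reactive groups. It was run against Brugia malayi microfilariae as whole organisms, using previously published standard procedures. Reference drugs acted as positive controls, and activity is reported both as percent inhibition and as IC50.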

[2] = WHO-TDR: Cytotoxicity; format: toxicity, cell-based; conditions: human, MRC5 cells
[3] = test system: Trypanosoma brucei brucei; experiment: WHO-TDR: Human African Trypanosomiasis (HAT); format: functional, organism-based; conditions: Squib-427
In short: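 In this whole-organism screen, the target was the bloodstream form of Trypanosoma brucei, strain Squib 427. A diverse set of 10,000 compounds from Life Chemicals, previously filtered for drug-likeness and reactive groups, was assayed by standard published procedures using reference drugs as positive controls. Each value is an IC50 for antiparasitic potency.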

[4] = test system: Leishmania infantum; experiment: WHO-TDR: Leishmaniasis; format: functional, organism-based, Mus musculus; conditions: Macrophage
In short: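 Intracellular amastigotes of Leishmania infantum MHOM/MA(BE)/67, hosted in murine peritoneal macrophages, were exposed to compounds from a 10,000-member diverse library supplied by Life Chemicals. The library had been filtered for drug-likeness and reactive groups. The reported IC50 expresses antiparasitic potency.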

[5] = test system: Trypanosoma cruzi; experiment: WHO-TDR: Chagas disease; format: functional, organism-based, Homo sapiens; conditions: MRC5
In short: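 Whole-organism screen of a 10,000-compound diverse library from Life Chemicals, filtered for drug-likeness and reactive groups, against intracellular amastigotes of Trypanosoma cruzi Tulahuen CL2 beta-galactosidase strain grown in MRC-5SV2 human lung fibroblast host cells. The assay followed previously published standard procedures, with a reference drug as positive control. Antiparasitic potency is reported as IC50.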

[6] = test system: Schistosoma mansoni; experiment: WHO-TDR: Schistosomiasis; format: functional; parameters: concentration or dose not given beside the values
In short: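 Percent inhibition and IC50 describe activity against whole Schistosoma mansoni worms of the Puerto Rican strain, tested as larvae and/or adults. The compounds screened were a diverse set of 10,000 from Life Chemicals, filtered for drug-likeness and reactive groups. Testing followed previously published standard procedures, with a reference drug as positive control.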

[7] = test system: Onchocerca ochengi; experiment: WHO-TDR: Onchocerciasis; format: functional; parameters: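 at 12.5 µM on microfilariae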
In short: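 Percent inhibition and IC50 describe activity against microfilariae of Onchocerca ochengi or Onchocerca lienalis, used as animal-pathogen substitutes for the human parasite. The compounds tested made up a 10,000-member diverse library from Life Chemicals.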

[8] = test system: Plasmodium falciparum K1; experiment: WHO-TDR: Malaria; format: functional, organism-based, Homo sapiens; conditions: Erythrocyte
In short: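 Previously published standard procedures, including a reference drug as positive control, were used to screen whole Plasmodium falciparum K1 parasites inside human red blood cells. IC50 is the measure of antiplasmodial potency. The compounds were a 10,000-member diverse Life Chemicals library.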

Row | SMILES | IC50 [3] | IC50 [4] | IC50 [8] | % Inhibition [1] | IC50 [2] | IC50 [5] | % Inhibition [6] | % Inhibition [7]
1 | O=C(COc1ccc(Cl)cc1)NCCCn1nc(-c2ccc(F)cc2)ccc1=O | > 12.5 µg/mL | > 12.5 µg/mL | > 12.5 µg/mL | 0% | > 12.5 µg/mL | > 12.5 µg/mL | 16.7% | 100%
2 | COc1ccc(-c2ccc(=O)n(CCCNC(=O)Cc3ccc(F)cc3)n2)cc1 | > 11.9 µg/mL | > 11.9 µg/mL | > 11.9 µg/mL | 0% | 11.3 µg/mL (≈ 28.7 µM) | > 11.9 µg/mL | 0% | 100%
3 | Cc1ccc(-c2ccc(=O)n(CCCNS(=O)(=O)c3ccc(Cl)s3)n2)cc1 | > 12.7 µg/mL | > 12.7 µg/mL | > 12.7 µg/mL | 0% | 5.29 µg/mL (≈ 12.5 µM) | > 12.7 µg/mL | 0% | 100%
4 | O=c1ccc(-c2ccc(F)cc2)nn1CCCNS(=O)(=O)c1cc(F)ccc1F | 4.24 µg/mL (≈ 10 µM) | > 12.7 µg/mL | > 12.7 µg/mL | 0% | 3.28 µg/mL (≈ 7.74 µM) | > 12.7 µg/mL | 0% | 100%
5 | O=c1ccc(-c2ccc(F)cc2)nn1CCCNS(=O)(=O)/C=C/c1ccccc1 | 5.43 µg/mL (≈ 13.1 µM) | > 12.4 µg/mL | 6.97 µg/mL (≈ 16.9 µM) | 0% | 6.58 µg/mL (≈ 15.9 µM) | > 12.4 µg/mL | 0% | 100%
6 | COc1cc(C)ccc1S(=O)(=O)NCCCn1nc(-c2ccc(F)cc2)ccc1=O | > 12.9 µg/mL | > 12.9 µg/mL | > 12.9 µg/mL | 0% | 10 µg/mL (≈ 23.2 µM) | > 12.9 µg/mL | 0% | 100%
7 | O=C(Nc1ccc(SCC(=O)N2CCc3ccccc32)nn1)c1ccccc1F | > 12.3 µg/mL | 0.397 µg/mL (≈ 0.972 µM) | > 12.3 µg/mL | 0% | > 12.3 µg/mL | > 12.3 µg/mL | 0% | 0%
8 | O=C(CSc1ccc(NC(=O)c2ccco2)nn1)Nc1ccccc1C(F)(F)F | > 12.7 µg/mL | > 12.7 µg/mL | > 12.7 µg/mL | 0% | > 12.7 µg/mL | > 12.7 µg/mL | 0% | 100%
9 | CCCc1nnc(NC(=O)CSc2ccc(NC(=O)c3cccs3)nn2)s1 | > 12.6 µg/mL | 0.408 µg/mL (≈ 0.97 µM) | > 12.6 µg/mL | 0% | > 12.6 µg/mL | > 12.6 µg/mL | 0% | 0%
10 | O=C(CSc1ccc(NC(=O)c2cccs2)nn1)c1ccc(Cl)cc1 | > 11.7 µg/mL | > 11.7 µg/mL | > 11.7 µg/mL | 0% | 3.14 µg/mL (≈ 8.05 µM) | > 11.7 µg/mL | 0% | 100%
11 | O=C(NCCNC(=O)c1cccc(Cl)c1)c1ccc(NC(=O)c2ccc(F)cc2)cc1 | > 13.2 µg/mL | 0.427 µg/mL (≈ 0.971 µM) | > 13.2 µg/mL | 0% | > 13.2 µg/mL | > 13.2 µg/mL | 0% | 0%
12 | COc1ccc(C(=O)C2C(=O)N(c3ccccc3)N=C2C)c(OC)c1 (stereo not given) | > 10.2 µg/mL | > 10.2 µg/mL | > 10.2 µg/mL | 0% | > 10.2 µg/mL | > 10.2 µg/mL | 0% | 100%
13 | O=C(c1ccc2c(c1)OCO2)C1C(=O)N(c2ccccc2)N=C1c1ccccc1 (stereo not given) | 3.32 µg/mL (≈ 8.63 µM) | > 11.5 µg/mL | > 11.5 µg/mL | 0% | 6.6 µg/mL (≈ 17.2 µM) | > 11.5 µg/mL | 0% | 100%
14 | O=C(c1ccc(Br)o1)C1C(=O)N(c2ccccc2)N=C1c1ccccc1 (stereo not given) | 4.44 µg/mL (≈ 10.8 µM) | > 12.3 µg/mL | > 12.3 µg/mL | 0% | > 12.3 µg/mL | 5.34 µg/mL (≈ 13.1 µM) | 0% | 100%
15 | CCCCC1CCC(C(=O)NCCn2nc(-c3ccncc3)ccc2=O)CC1 (stereo not given) | > 11.5 µg/mL | 0.371 µg/mL (≈ 0.97 µM) | > 11.5 µg/mL | 0% | 11 µg/mL (≈ 28.7 µM) | 6.12 µg/mL (≈ 16 µM) | 0% | 0%
16 | O=c1ccc(-c2ccncc2)nn1CCNS(=O)(=O)c1ccc2c(c1)CCCC2 | > 12.3 µg/mL | > 12.3 µg/mL | > 12.3 µg/mL | 0% | > 12.3 µg/mL | > 12.3 µg/mL | 0% | 100%
17 | O=C(CC(c1ccccc1)c1ccccc1)NCCCn1nc(-c2ccncc2)ccc1=O | 7.53 µg/mL (≈ 17.2 µM) | > 13.2 µg/mL | 5.95 µg/mL (≈ 13.6 µM) | 0% | > 13.2 µg/mL | 5.91 µg/mL (≈ 13.5 µM) | 0% | 100%
18 | O=c1ccc(-c2ccncc2)nn1CCCNS(=O)(=O)c1ccc2c(c1)CCCC2 | > 12.7 µg/mL | > 12.7 µg/mL | > 12.7 µg/mL | 0% | > 12.7 µg/mL | 4.77 µg/mL (≈ 11.2 µM) | 0% | 100%
19 | COc1ccc(OC)c(S(=O)(=O)NCCNc2ccc(Nc3cc(C)ccn3)nn2)c1 | 4.66 µg/mL (≈ 10.5 µM) | > 13.3 µg/mL | 5.13 µg/mL (≈ 11.5 µM) | 50% | > 13.3 µg/mL | > 13.3 µg/mL | 0% | 100%

Continued, in another order:

Row | IC50 [3] | IC50 [4] | IC50 [8] | SMILES | % Inhibition [1] | IC50 [2] | IC50 [5] | % Inhibition [6] | % Inhibition [7]
20 | > 12.5 µg/mL | > 12.5 µg/mL | 1.48 µg/mL (≈ 3.56 µM) | Cc1ccnc(Nc2ccc(NCCNC(=O)c3cccc(C(F)(F)F)c3)nn2)c1 | 0% | 9.41 µg/mL (≈ 22.6 µM) | > 12.5 µg/mL | 0% | 100%
21 | 4.09 µg/mL (≈ 10.2 µM) | > 12 µg/mL | 5.9 µg/mL (≈ 14.7 µM) | Cc1ccnc(Nc2ccc(NCCNC(=O)c3ccc(F)cc3Cl)nn2)c1 | 25% | > 12 µg/mL | > 12 µg/mL | 0% | 100%
22 | 3.82 µg/mL (≈ 9.71 µM) | > 11.8 µg/mL | 9.93 µg/mL (≈ 25.2 µM) | COc1cccc(NC(=O)NCCNc2ccc(Nc3cc(C)ccn3)nn2)c1 | 25% | > 11.8 µg/mL | > 11.8 µg/mL | 0% | 100%
23 | > 11.4 µg/mL | > 11.4 µg/mL | > 11.4 µg/mL | Cc1ccnc(Nc2ccc(NCCNC(=O)Nc3ccc(F)cc3)nn2)c1 | 0% | > 11.4 µg/mL | > 11.4 µg/mL | 0% | 100%
24 | 3.91 µg/mL (≈ 9.71 µM) | 3.91 µg/mL (≈ 9.71 µM) | 12.1 µg/mL (≈ 30 µM) | Cc1ccnc(Nc2ccc(NCCNS(=O)(=O)c3ccc(F)cc3)nn2)c1 | 50% | > 12.1 µg/mL | 4.13 µg/mL (≈ 10.3 µM) | 0% | 100%
25 | 4.02 µg/mL (≈ 9.6 µM) | > 12.6 µg/mL | > 12.6 µg/mL | Cc1ccnc(Nc2ccc(NCCNS(=O)(=O)c3cccc(Cl)c3)nn2)c1 | 0% | > 12.6 µg/mL | > 12.6 µg/mL | 0% | 100%
26 | > 11.8 µg/mL | 0.381 µg/mL (≈ 0.971 µM) | > 11.8 µg/mL | Cc1ccnc(Nc2ccc(N3CCN(C(=O)c4ccc(F)cc4)CC3)nn2)c1 | 0% | > 11.8 µg/mL | > 11.8 µg/mL | 0% | 0%
27 | 5.21 µg/mL (≈ 12.4 µM) | > 12.6 µg/mL | 9.16 µg/mL (≈ 21.8 µM) | COc1cccc(NC(=O)N2CCN(c3ccc(Nc4cc(C)ccn4)nn3)CC2)c1 | 0% | > 12.6 µg/mL | > 12.6 µg/mL | 0% | 100%
28 | 5.79 µg/mL (≈ 14.2 µM) | > 12.2 µg/mL | > 12.2 µg/mL | Cc1ccnc(Nc2ccc(N3CCN(C(=O)Nc4cccc(F)c4)CC3)nn2)c1 | 75% | > 12.2 µg/mL | > 12.2 µg/mL | 0% | 100%
29 | > 12.5 µg/mL | > 12.5 µg/mL | 8.24 µg/mL (≈ 19.7 µM) | CCc1ccc(NC(=O)N2CCN(c3ccc(Nc4cc(C)ccn4)nn3)CC2)cc1 | 50% | > 12.5 µg/mL | > 12.5 µg/mL | 0% | 100%
30 | > 11.3 µg/mL | > 11.3 µg/mL | 3.3 µg/mL (≈ 8.76 µM) | CCc1ccc(C(=O)NCCNc2ccc(Nc3cccc(C)n3)nn2)cc1 | 0% | 6.22 µg/mL (≈ 16.5 µM) | > 11.3 µg/mL | 0% | 100%
